Reference: ChEMBL document CHEMBL4190389, “Synthesis and activity of di- or trisubstituted N-(phenoxyalkyl)- or N-{2-[2-(phenoxy)ethoxy]ethyl}piperazine derivatives on the central nervous system” (Bioorg Med Chem Lett, 2018)
pEC50, pIC50, pKi: −log10 of the molar value. Calls of active or inactive are those of the source. No cut-off for these calls is given here.

Assays:
[1] = target: T1, 5-hydroxytryptamine receptor 1A (Homo sapiens) (UniProt P08908); assay: (§1) Antagonist activity at human 5-HT1A receptor expressed in CHO-K1 cells co-expressing Galpha16 assessed as decrease in serotonin calcium mobilization preincubated for 25 mins followed by serotonin challenge measured for 30 secs by aequorin-derived luminescence assay; type: functional, cell-based
T1 sequence (whole entry): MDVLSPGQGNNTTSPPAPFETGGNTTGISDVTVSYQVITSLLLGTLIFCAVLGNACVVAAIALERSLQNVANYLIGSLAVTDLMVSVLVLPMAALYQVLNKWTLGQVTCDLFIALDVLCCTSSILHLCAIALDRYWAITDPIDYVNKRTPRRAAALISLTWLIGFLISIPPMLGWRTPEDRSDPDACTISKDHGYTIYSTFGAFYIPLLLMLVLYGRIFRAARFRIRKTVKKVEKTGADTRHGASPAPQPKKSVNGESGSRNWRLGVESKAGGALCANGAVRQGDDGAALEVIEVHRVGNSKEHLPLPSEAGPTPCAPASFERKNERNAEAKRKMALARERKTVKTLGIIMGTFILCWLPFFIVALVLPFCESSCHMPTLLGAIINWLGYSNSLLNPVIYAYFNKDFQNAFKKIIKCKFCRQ

[2] = target: T2, 5-hydroxytryptamine receptor 1A (Homo sapiens, UniProt P08908); assay: as §1; type: functional, cell-based
T2 sequence (P08908 whole entry): T1 sequence (whole entry)

D(2) dopamine receptor [3] = target: T3, D(2) dopamine receptor (Homo sapiens, UniProt P14416); assay: Agonist activity at human D2 receptor expressed in CHO-K1 cells co-expressing Galphaqi5 assessed as increase in calcium mobilization measured for 30 secs by aequorin-derived luminescence assay; type: functional, cell-based
Mus musculus [4] = assay: Antidepressant-like activity in Albino Swiss CD-1 mouse assessed as immobility time at 5 mg/kg, ip administered 30 mins prior to test measured for last 4 mins of 6 mins observation by forced swim test (reference value: 153.9 to 201.9 secs); type: functional
[5] = target: 5-hydroxytryptamine receptor 6 (Homo sapiens, UniProt P50406); assay: Displacement of [3H]LSD from recombinant human 5-HT6 receptor expressed in CHO cells cell membranes after 60 mins by liquid scintillation counting method
Mus musculus [6] = assay: Antidepressant-like activity in Albino Swiss CD-1 mouse assessed as immobility time at 10 mg/kg, ip administered 30 mins prior to test measured for last 4 mins of 6 mins observation by forced swim test (reference value: 153.9 to 201.9 secs); type: functional
Mus musculus [7] = assay: Antidepressant-like activity in Albino Swiss CD-1 mouse assessed as immobility time at 20 mg/kg, ip administered 30 mins prior to test measured for last 4 mins of 6 mins observation by forced swim test (reference value: 153.9 to 201.9 secs); type: functional
[8] = target: T4, 5-hydroxytryptamine receptor 7 (Homo sapiens, UniProt P34969); assay: Antagonist activity at human 5-HT7 receptor expressed in CHO-K1 cells assessed as decrease in serotonin-induced cAMP level after 1 hr by TR-FRET assay; type: functional, cell-based
[9] = target: T4, 5-hydroxytryptamine receptor 7; assay: biochemical; type: cell-based, CHO
[10] = target: T5, Alpha-1A adrenergic receptor (Homo sapiens, UniProt P35348); assay: Displacement of [3H]prazosin from recombinant human alpha1 adrenoceptor expressed in CHO cell membranes after 30 mins by liquid scintillation counting method
T5 sequence (P35348 whole entry): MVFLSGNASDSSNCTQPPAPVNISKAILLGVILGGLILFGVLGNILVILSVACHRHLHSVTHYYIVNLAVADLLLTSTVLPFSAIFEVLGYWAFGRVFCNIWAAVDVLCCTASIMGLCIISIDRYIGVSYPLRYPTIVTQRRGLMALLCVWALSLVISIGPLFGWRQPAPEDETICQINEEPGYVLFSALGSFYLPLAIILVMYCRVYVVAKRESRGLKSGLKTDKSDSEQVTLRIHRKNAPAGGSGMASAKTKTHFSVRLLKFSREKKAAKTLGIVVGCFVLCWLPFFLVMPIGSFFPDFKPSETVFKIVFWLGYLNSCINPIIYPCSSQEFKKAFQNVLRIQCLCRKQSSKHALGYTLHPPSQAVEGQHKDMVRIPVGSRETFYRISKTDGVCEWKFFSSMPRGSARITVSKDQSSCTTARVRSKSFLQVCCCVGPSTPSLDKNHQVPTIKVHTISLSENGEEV

[11] = target: T4, 5-hydroxytryptamine receptor 7; assay: Antagonist activity at human 5-HT7 receptor expressed in CHO-K1 cells assessed as decrease in serotonin-induced cAMP level after 1 hr by TR-FRET assay relative to control; type: functional, cell-based
Mus musculus [12] = assay: Anxiolytic-like activity in Albino Swiss CD-1 mouse assessed as increase in number of punished crossings at 5 to 10 mg/kg, ip administered for 30 mins prior to test measured for 1 min by four-plate test; type: functional, organism-based
Summary of the method: (§2)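 Four-plate test in mice, i.p., 30 min before test; vehicle 0.9% NaCl; doses 1.25–10 mg/kg; number of punished crossings counted; mean ± SEM, n = 8–10 mice per group; ANOVA F statistics.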

D(2) dopamine receptor [13] = target: T3, D(2) dopamine receptor; assay: Agonist activity at human D2 receptor expressed in CHO-K1 cells co-expressing Galphaqi5 assessed as increase apomorphine-induced calcium mobilization measured for 30 secs by aequorin-derived luminescence assay relative to apomorphine; type: functional, cell-based
[14] = target: T4, 5-hydroxytryptamine receptor 7; assay: Agonist activity at human 5-HT7 receptor expressed in CHO-K1 cells assessed as increase in serotonin-induced cAMP level after 1 hr by TR-FRET assay relative to serotonin; type: functional, cell-based
[15] = target: T6, 5-hydroxytryptamine receptor 2A (Homo sapiens, UniProt P28223); assay: Antagonist activity at human 5-HT2A receptor expressed in CHO-K1 cells co-expressing Galpha16 assessed as decrease in serotonin calcium mobilization preincubated for 30 mins followed by serotonin challenge measured for 30 secs by aequorin-derived luminescence assay; type: functional, cell-based
[16] = target: T6, 5-hydroxytryptamine receptor 2A; assay: biochemical; type: cell-based, HEK293
[17] = target: T2, 5-hydroxytryptamine receptor 1A; assay: Displacement of [3H]8-OH-DPAT from recombinant human 5-HT1A receptor expressed in HEK293 cell membranes after 60 mins by liquid scintillation counting method
D(2) dopamine receptor [18] = target: T3, D(2) dopamine receptor; assay: Displacement of [3H]methylspiperonee from recombinant human D2 receptor expressed in HEK293 cells cell membranes after 60 mins by liquid scintillation counting method
Mus musculus [19] = assay: Toxicity in Albino Swiss CD-1 mouse assessed as effect on locomotory activity at 5 to 10 mg/kg, ip administered for 30 mins prior to test measured for 1 min; type: organism-based; settings: in vivo
Summary of the method: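 Mice dosed i.p. 30 min before test; vehicle groups received 0.9% NaCl. Spontaneous locomotion scored as number of crossings during a 1-min session. Each dose compared with its own vehicle group by Student t-test; mean ± SEM, n = 8–10 mice per group.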

[20] = target: T1, 5-hydroxytryptamine receptor 1A (Homo sapiens); assay: Antagonist activity at human 5-HT1A receptor expressed in CHO-K1 cells co-expressing Galpha16 assessed as decrease in serotonin-induced calcium mobilization preincubated for 25 mins followed by serotonin challenge measured for 30 secs by aequorin-derived luminescence assay relative to control; type: functional, cell-based
[21] = target: T1, 5-hydroxytryptamine receptor 1A (Homo sapiens); assay: Agonist activity at human 5-HT1A receptor expressed in CHO-K1 cells co-expressing Galpha16 assessed as increase in calcium mobilization measured for 30 secs by aequorin-derived luminescence assay relative to serotonin; type: functional, cell-based
Mus musculus [22] = assay: Neurotoxicity in Albino Swiss CD-1 mouse assessed as motor impairment at 15 mg/kg, ip treated 30 mins prior to test by rotarod test; type: toxicity, organism-based; settings: in vivo, 0.5 h
Mus musculus [23] = assay: Anticonvulsant activity in ip dosed Albino Swiss CD-1 mouse assessed as dose required to protect against 50 Hz current-induced seizure; type: functional; settings: Swiss CD-1, ip
[24] = Protection index, ratio of TD50 for motor impairment in ip dosed Swiss albino CD-1 mouse to ED50 for protection against 50 Hz current-induced seizures in ip dosed Swiss albino CD-1 mouse; type: toxicity, organism-based, Swiss CD-1; settings: in vivo, read-out: Ratio TD50/ED50
Mus musculus [25] = assay: Antiallodynic activity in oxaliplatin-induced Albino Swiss CD-1 mouse allodynia model assessed as effect on decrease in abnormal movement at 30 mg/kg, ip measured after 60 mins by cold plate test; type: functional, organism-based
Mus musculus [26] = assay: Antiallodynic activity in oxaliplatin-induced Albino Swiss CD-1 mouse allodynia model assessed as effect on jumping at 30 mg/kg, ip measured after 60 mins by cold plate test; type: functional, organism-based
Mus musculus [27] = assay: Toxicity in Albino Swiss CD-1 mouse assessed as death at 15 to 100 mg/kg, ip; type: organism-based; settings: in vivo
Summary of the method: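 Deaths counted in mice during maximal electroshock (MES) seizure testing after i.p. dosing, 6 mice per dose (3 or 1 at some top doses); recorded as number dead/number tested alongside protection and rotarod motor impairment (10 rpm); untreated control group included.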

Mus musculus [28] = assay: Antinociceptive activity in STZ-induced Albino Swiss CD-1 mouse model of thermal-induced nociception assessed as increase in latency to respond with hind paw lick or jumping at 30 mg/kg, ip measured after 60 mins by hot plate test; type: functional, organism-based
Mus musculus [29] = assay: Anxiolytic-like activity in Albino Swiss CD-1 mouse assessed as increase in number of punished crossings at 10 mg/kg, ip administered for 30 mins prior to test measured for 1 min by four-plate test; type: functional, organism-based; summary of the method: as §2
Mus musculus [30] = assay: Anticonvulsant activity in Albino Swiss CD-1 mouse assessed as protection against 50 Hz current-induced seizure at 100 mg/kg, ip; type: functional, organism-based
[31] = Neurotoxicity in ip dosed Albino Swiss CD-1 mouse assessed as minimum dose required to induce motor impairment treated 30 mins prior to test by rotarod test; type: toxicity, organism-based; settings: in vivo
Mus musculus [32] = assay: Antiallodynic activity in oxaliplatin-induced Albino Swiss CD-1 mouse allodynia model assessed as effect on shaking at 30 mg/kg, ip measured after 60 mins by cold plate test; type: functional, organism-based
Mus musculus [33] = assay: Antiallodynic activity in STZ-induced Albino Swiss CD-1 mouse allodynia model assessed as increase in paw withdrawal latency time at 30 mg/kg, ip measured after 60 mins by Von Frey test; type: functional, organism-based
Mus musculus [34] = assay: Antiallodynic activity in oxaliplatin-induced Albino Swiss CD-1 mouse allodynia model assessed as effect on hind paw licking at 30 mg/kg, ip measured after 60 mins by cold plate test; type: functional, organism-based

T4 sequence (P34969 whole entry): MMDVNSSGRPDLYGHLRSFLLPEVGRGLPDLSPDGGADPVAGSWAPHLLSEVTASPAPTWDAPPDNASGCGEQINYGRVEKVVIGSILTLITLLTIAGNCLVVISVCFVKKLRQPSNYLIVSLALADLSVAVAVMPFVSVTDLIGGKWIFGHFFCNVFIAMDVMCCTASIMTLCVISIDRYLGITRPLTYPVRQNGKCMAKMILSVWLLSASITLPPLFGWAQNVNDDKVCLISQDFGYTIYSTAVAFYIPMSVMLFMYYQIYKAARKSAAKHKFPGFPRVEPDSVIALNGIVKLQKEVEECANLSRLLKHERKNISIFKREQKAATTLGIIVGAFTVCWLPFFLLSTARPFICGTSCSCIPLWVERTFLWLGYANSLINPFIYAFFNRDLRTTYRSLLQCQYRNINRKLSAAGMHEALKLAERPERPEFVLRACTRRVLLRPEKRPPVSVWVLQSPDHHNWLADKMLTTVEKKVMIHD
T3 sequence (P14416 whole entry): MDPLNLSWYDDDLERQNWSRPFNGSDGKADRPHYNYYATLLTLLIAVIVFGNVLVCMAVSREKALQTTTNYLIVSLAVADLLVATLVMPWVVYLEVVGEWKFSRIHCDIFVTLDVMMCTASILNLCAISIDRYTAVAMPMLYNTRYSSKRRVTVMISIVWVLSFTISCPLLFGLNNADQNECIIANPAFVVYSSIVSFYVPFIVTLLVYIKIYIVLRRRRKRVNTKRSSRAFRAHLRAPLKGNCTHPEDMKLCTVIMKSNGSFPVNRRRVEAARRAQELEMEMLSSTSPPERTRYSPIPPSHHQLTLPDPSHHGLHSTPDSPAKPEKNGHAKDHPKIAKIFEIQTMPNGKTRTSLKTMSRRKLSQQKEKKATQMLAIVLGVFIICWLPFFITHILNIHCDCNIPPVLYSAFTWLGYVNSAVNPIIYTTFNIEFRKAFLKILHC
T6 sequence (P28223 whole entry): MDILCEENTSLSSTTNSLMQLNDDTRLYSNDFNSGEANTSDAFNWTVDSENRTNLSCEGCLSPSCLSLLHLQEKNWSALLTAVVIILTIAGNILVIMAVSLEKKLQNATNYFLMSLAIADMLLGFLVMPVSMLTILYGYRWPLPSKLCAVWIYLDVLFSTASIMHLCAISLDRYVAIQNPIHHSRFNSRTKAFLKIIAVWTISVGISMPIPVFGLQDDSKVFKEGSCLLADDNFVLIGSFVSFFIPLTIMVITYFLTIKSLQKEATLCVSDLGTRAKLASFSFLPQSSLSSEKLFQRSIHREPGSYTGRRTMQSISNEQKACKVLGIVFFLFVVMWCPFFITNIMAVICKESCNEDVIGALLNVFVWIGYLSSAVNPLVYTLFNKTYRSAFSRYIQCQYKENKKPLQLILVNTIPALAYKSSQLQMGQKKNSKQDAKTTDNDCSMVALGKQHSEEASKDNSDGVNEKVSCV
5-hydroxytryptamine receptor 6, sequence (P50406 whole entry): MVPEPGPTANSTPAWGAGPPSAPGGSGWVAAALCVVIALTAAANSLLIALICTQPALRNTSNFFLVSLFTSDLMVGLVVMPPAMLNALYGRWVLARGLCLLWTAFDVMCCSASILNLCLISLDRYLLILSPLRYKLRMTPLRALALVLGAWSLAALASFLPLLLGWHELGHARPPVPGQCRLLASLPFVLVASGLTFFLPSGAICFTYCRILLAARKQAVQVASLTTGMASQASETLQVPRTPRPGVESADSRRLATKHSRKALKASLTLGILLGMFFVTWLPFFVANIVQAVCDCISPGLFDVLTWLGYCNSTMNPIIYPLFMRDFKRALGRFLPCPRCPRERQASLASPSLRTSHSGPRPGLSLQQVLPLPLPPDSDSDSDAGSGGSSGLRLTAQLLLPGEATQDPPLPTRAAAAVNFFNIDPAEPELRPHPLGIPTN

Compound	Kb [1] [nM]	pIC50 [2]	Time (Mus musculus [4]) [s]	pKi [5]	Time (Mus musculus [6]) [s]	Time (Mus musculus [7]) [s]	pKi [9]	pKi [10]	pKi [16]	pKi [17]	pKi (D(2) dopamine receptor [18])	Activity (Mus musculus [19])	Emax [20] [%]	Emax [21] [%]	other results
Cc1cc(OCCCN2CCN(c3ccccc3)CC2)ccc1Cl.Cl.Cl	71.5	6.54	189.1	< 5.30	188.9	172.1	7.05	7.03	7.12	7.70	6.52	Non-Toxic	6	11	pEC50 (D(2) dopamine receptor [3]): 6.12; pIC50 [8]: 5.24; Kb [8]: 2460 nM; Emax [11]: 15%; Activity (Mus musculus [12]): inactive; Emax (D(2) dopamine receptor [13]): 48%; Emax [14]: 11%; pIC50 [15]: 4.07
COc1ccc(N2CCN(CCCOc3c(C)cc(C)cc3C)CC2)cc1.Cl.Cl	146	6.23	179.9	< 5.30	202	183.9	5.52	5.67	6.11	6.84	5.30	Non-Toxic	8	1	Activity (Mus musculus [22]): Non-Toxic; ED50 (Mus musculus [23]): 23.5 mg/kg; selectivity ratio [24]: 2.89; Activity (Mus musculus [25]): inactive; Activity (Mus musculus [26]): inactive; Activity (Mus musculus [27]): Non-Toxic; Activity (Mus musculus [28]): inactive; Activity (Mus musculus [29]): Active; Activity (Mus musculus [30]): Active; TD50 at 0.5 h [31]: 67.9 mg/kg; Activity (Mus musculus [32]): inactive; Activity (Mus musculus [33]): Active; Activity (Mus musculus [34]): inactive
